From PubChem
In the library only some 4.2% were active in any assay of this set; here they are far more common.
TAAR1 antagonist = antagonists of human TAAR1; 1.5% of 360,000 active; inhibition, % at 3 µM; Q96RJ0; AID 624466; CHO RD-HGA16 TAAR1, Fluo-8 calcium fluorescence, antagonist;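 active means inhibition above a per-plate cutoff, the mean inhibition of test compounds on that plate plus 3 SD, cut at about 49% in these data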
Target sequence (Q96RJ0 whole entry, looked up): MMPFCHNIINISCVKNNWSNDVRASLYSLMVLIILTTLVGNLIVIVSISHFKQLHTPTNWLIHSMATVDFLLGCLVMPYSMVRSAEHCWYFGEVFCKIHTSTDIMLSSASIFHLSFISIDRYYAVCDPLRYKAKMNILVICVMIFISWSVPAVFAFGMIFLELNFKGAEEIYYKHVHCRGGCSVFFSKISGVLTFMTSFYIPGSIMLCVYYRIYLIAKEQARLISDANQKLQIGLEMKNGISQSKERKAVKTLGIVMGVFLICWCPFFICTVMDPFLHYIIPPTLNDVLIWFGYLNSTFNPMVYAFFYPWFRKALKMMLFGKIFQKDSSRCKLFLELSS
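Material: CHO RD-HGA16 cells bearing hTAAR1; compound dosing: one-point dosing, 3 µM nominal final; schedule: dye loading 75 min at 37 °C, then 30 min room temperature; measured by: calcium fluorescence with Fluo-8; control set: vehicle and agonist controls; replication: n of 1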
OX1R antag-1 = blocks the human orexin 1 receptor; O43613; OX1R-expressing cells, FRET antagonist read-out; inhibition, % at 6.6 µM; 1.8% of 330,000 active; AID 485270; in the data active means inhibition mostly above about 38%, no sharp cut-off; inactive means mostly below about 40%
OX1R antag-2 = blocks the human orexin 1 receptor. O43613. 0.43% of 330,000 active. inhibition, % at 5 µM. CHO/OX1R cells, Fluo-8 calcium fluorescence, orexin A;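 active means inhibition above its plate's threshold, mean inhibition of all tested compounds on the plate plus 3 SD, cut at about 37% in these data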
GalR3 antag = antagonists of human GalR3; HEK293 GalR3-CNG cAMP membrane potential fluorescence; galR3 body fused to GalR1 C-terminus; inhibition, % at 3 µM; AID 651719; 0.44% of 360,000 active; O60755;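 active means inhibition above the screen-wide average plus 3 SD, cut at about 13% in these data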;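 further: forskolin and galanin both at EC90 stimulate the cells; cAMP rise reported by CNG channel membrane potential dye signal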
Target sequence (O60755 1-299 limits assumed): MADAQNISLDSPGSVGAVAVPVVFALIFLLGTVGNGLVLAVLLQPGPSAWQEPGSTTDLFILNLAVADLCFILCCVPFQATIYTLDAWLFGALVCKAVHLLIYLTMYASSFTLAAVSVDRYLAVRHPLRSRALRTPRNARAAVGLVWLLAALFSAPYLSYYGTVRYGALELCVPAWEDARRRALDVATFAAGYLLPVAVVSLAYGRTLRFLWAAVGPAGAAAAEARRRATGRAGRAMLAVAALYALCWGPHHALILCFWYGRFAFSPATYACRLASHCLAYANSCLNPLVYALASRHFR
CHO parental Ca = counter-screen: ATP calcium response change in parental CHO cells; inhibition, % at 5.6 µM; 0.63% of 330,000 active; parental CHO-K1, ATP-induced calcium, Fluo-8 fluorescence; AID 463079;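 active means inhibition above that plate's mean sample inhibition plus 3 SD, cut at about 26% in these data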
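Material: Parental CHO cells | Reagent: ATP | Compound dosing: Single nominal dose of 5.6 µM per compound | Detection: Intracellular calcium via Fluo-8 no-wash fluorescent dye | Read-out: % inhibition of ATP-induced calcium mobilization | Benchmarks: Low control ATP plus DMSO, high control DMSO only | Replicates: Singlicate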
TAAR1 agonist = agonists of human TAAR1; activation, % at 3 µM; AID 624467; Q96RJ0; 0.99% of 360,000 active; CHO RD-HGA16 TAAR1, Fluo-8 calcium fluorescence; vehicle wells 0%, saturating PEA agonist 100%;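 active means activation above the mean activation of all test compounds in the run plus 3 SD, cut at about 38% in these data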
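Test system: RD-HGA16 (CHO) cells co-expressing Gα16 and hTAAR1 | Doses: Single dose, 3 µM | Schedule: 17-24 h seeding, 75 min 37 °C dye, 30 min RT | Evaluation: % activation from peak over basal fluorescence ratio, DMSO-to-PEA scaled | Technique: Kinetic Fluo-8 calcium fluorescence | Benchmarks: Low control DMSO, high control PEA (EC100)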
A number is an active result.

For COCC(C)NC(=O)Cn1c(SCc2ccccc2)nc2ccccc21 (stereo unspecified) the results were TAAR1 antagonist inactive, OX1R antag-1 inactive, OX1R antag-2 inactive, GalR3 antag inactive, CHO parental Ca inactive and TAAR1 agonist inactive.
For Cc1ccc([C@H]2C(C(=O)O)=CC[C@@H](c3ccc(C(C)C)cc3)N2S(=O)(=O)c2ccc(C)cc2)cc1 the results were TAAR1 antagonist inactive, OX1R antag-1 inactive, OX1R antag-2 inactive, GalR3 antag inactive, CHO parental Ca 37 and TAAR1 agonist inactive.
`CCOC(=O)Cn1nc(-c2ccc(F)cc2)cc(Cc2ccccc2)c1=O` gave OX1R antag-1 inactive, OX1R antag-2 inactive and CHO parental Ca inactive.
For CN(C)Cc1c(O)ccc2c(-c3ccccc3)cc(=O)oc12 the results were TAAR1 antagonist inactive, OX1R antag-1 inactive, OX1R antag-2 inactive, GalR3 antag inactive, CHO parental Ca inactive and TAAR1 agonist inactive.
`O=C(Nc1ccc(Br)cc1F)c1ccc2c(c1)OCCO2` gave TAAR1 antagonist inactive, OX1R antag-1 inactive, OX1R antag-2 inactive, GalR3 antag inactive, CHO parental Ca inactive and TAAR1 agonist inactive.
Screening O=C(CN1CCOCC1)NN=Cc1ccc([N+](=O)[O-])o1 returned TAAR1 antagonist inactive, GalR3 antag inactive and TAAR1 agonist inactive.
`CC(C)(C)S(=O)N1Cc2cc(C(=O)NCC(F)(F)F)nc(-c3cccc(-c4cccc(F)c4)c3)c2[C@H]1CCO` (stereo partly specified) gave TAAR1 antagonist 62, GalR3 antag inactive and TAAR1 agonist inactive.
For Cc1nc2ccccc2c(N)c1C(=O)/C=C/c1ccccc1 the results were TAAR1 antagonist inactive, OX1R antag-1 inactive, OX1R antag-2 inactive, GalR3 antag inactive, CHO parental Ca inactive and TAAR1 agonist 41.
O=C(CC1SC(=Nc2ccccc2)N(CCCO)C1=O)Nc1ccc(Cl)cc1 (stereo unspecified) was read as OX1R antag-1 inactive, OX1R antag-2 77 and CHO parental Ca 66.
Screening COc1ccccc1N1CCN(C(=O)c2cc3ccccc3[nH]2)CC1 returned TAAR1 antagonist 53.3, OX1R antag-1 inactive, OX1R antag-2 inactive, GalR3 antag inactive, CHO parental Ca inactive and TAAR1 agonist inactive.
`OC(CNc1nc(-c2cccnc2)nc2ccccc12)c1ccccc1` (stereo unspecified) gave TAAR1 antagonist 49, OX1R antag-1 inactive, OX1R antag-2 inactive, GalR3 antag inactive, CHO parental Ca inactive and TAAR1 agonist inactive.
For CO/N=C/c1ccc(N2CCN(C(=O)c3ccc(F)cc3)CC2)c([N+](=O)[O-])c1 the results were TAAR1 antagonist inactive, OX1R antag-1 inactive, OX1R antag-2 inactive, GalR3 antag inactive, CHO parental Ca inactive and TAAR1 agonist 37.9.
Screening Cc1ccc(CNC(=O)N2CCN(C)CC2)cc1 returned TAAR1 antagonist inactive, OX1R antag-1 inactive, OX1R antag-2 inactive, GalR3 antag inactive, CHO parental Ca inactive and TAAR1 agonist inactive.
For CC1=C(C(=O)N2CCCCC2)C(c2cccs2)NC(=O)N1 (stereo unspecified) the results were TAAR1 antagonist inactive, OX1R antag-1 inactive, OX1R antag-2 inactive, GalR3 antag inactive, CHO parental Ca inactive and TAAR1 agonist inactive.
Screening O=C1NC2(CCC3(CC2)OCCO3)NN1c1ccccc1 returned TAAR1 antagonist inactive, OX1R antag-1 inactive, OX1R antag-2 inactive, GalR3 antag inactive, CHO parental Ca inactive and TAAR1 agonist inactive.
COc1ccc(C(=O)Nc2ccccc2C(=O)NC(Cc2c[nH]c3ccccc23)C(=O)O)cc1 (stereo unspecified) was read as TAAR1 antagonist inactive, OX1R antag-1 68, OX1R antag-2 inactive, GalR3 antag inactive, CHO parental Ca inactive and TAAR1 agonist inactive.
`Cc1ccc(C)c(NS(=O)(=O)c2cc(C(=O)NCC3CCCO3)ccc2C)c1` (stereo unspecified) gave TAAR1 antagonist inactive, OX1R antag-1 inactive, OX1R antag-2 inactive, GalR3 antag inactive, CHO parental Ca inactive and TAAR1 agonist inactive.
`COc1ccccc1NC(=O)c1ccccc1S(=O)(=O)c1ccccc1[N+](=O)[O-]` gave TAAR1 antagonist inactive, OX1R antag-1 58, OX1R antag-2 inactive, GalR3 antag inactive, CHO parental Ca inactive and TAAR1 agonist inactive.
Screening CC/C(=N\Nc1ccc([N+](=O)[O-])cc1)c1ccccc1 returned OX1R antag-1 53, OX1R antag-2 inactive and CHO parental Ca inactive.
`O=C(N/N=C/c1cc([N+](=O)[O-])ccc1Cl)c1cnccn1` gave TAAR1 antagonist inactive, OX1R antag-1 71, OX1R antag-2 inactive, GalR3 antag inactive, CHO parental Ca inactive and TAAR1 agonist inactive.
`C/C(=N\N=C(c1ccccc1)c1ccccc1)c1ccco1` gave OX1R antag-1 inactive, OX1R antag-2 inactive and CHO parental Ca inactive.
Screening Cc1nc(N2CCN(C(=O)c3ccco3)CC2)c2oc3ccccc3c2n1 returned TAAR1 antagonist inactive, OX1R antag-1 inactive, OX1R antag-2 inactive, GalR3 antag inactive, CHO parental Ca inactive and TAAR1 agonist inactive.
Screening CC1=CC(C)C(C(=O)O)C(C(=O)N2CCN(C)CC2)C1 (stereo unspecified) returned TAAR1 antagonist inactive, OX1R antag-1 inactive, OX1R antag-2 inactive, GalR3 antag inactive, CHO parental Ca inactive and TAAR1 agonist inactive.
For Cc1ccc(N=C2NC(=O)c3cc([N+](=O)[O-])ccc32)cc1 the results were TAAR1 antagonist inactive, OX1R antag-1 56, OX1R antag-2 inactive, GalR3 antag inactive, CHO parental Ca inactive and TAAR1 agonist inactive.
For COc1ccc(N(C)C(=O)CCS(=O)(=O)c2cccc3nonc23)c(OC)c1 the results were TAAR1 antagonist inactive, OX1R antag-1 61, OX1R antag-2 inactive, GalR3 antag inactive, CHO parental Ca inactive and TAAR1 agonist inactive.
For C=CCn1c(O)c(N=NC(=O)OC(C)(C)C)c2ccccc21 the results were TAAR1 antagonist inactive, OX1R antag-1 inactive, OX1R antag-2 inactive, GalR3 antag inactive, CHO parental Ca inactive and TAAR1 agonist inactive.
`CCCCn1c(N)c(N(CCOC)C(=O)c2cc3c(s2)CCC(C)C3)c(=O)[nH]c1=O` (stereo unspecified) gave TAAR1 antagonist inactive, OX1R antag-1 inactive, OX1R antag-2 inactive, GalR3 antag inactive, CHO parental Ca inactive and TAAR1 agonist inactive.
For Cn1nc(CC(=O)NCc2ccc(C(F)(F)F)cc2)c2ccccc2c1=O the results were TAAR1 antagonist 52.4, OX1R antag-1 inactive, OX1R antag-2 inactive, GalR3 antag inactive, CHO parental Ca inactive and TAAR1 agonist inactive.
